Measurements reported in PubChem BioAssay AID488769 (The Scripps Research Institute Molecular Screening Center, 2010).

Target: Nuclear receptor subfamily 5 group A member 2 (Homo sapiens) (UniProt O00482)
Test: suppression of cytokine-induced LRH-1 target mRNA, cell-based, quantitative PCR, fluorescence (AID 488769)
Conditions: Huh7 cytokine-induced target gene mRNA, TaqMan qPCR, 18 h, at 10 µM, active compounds read high
How it was run: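 Material: Huh7 cells with endogenous LRH-1 expression; also added: IL-1β and IL-6, 3 nM; compound dosing: single test concentration of 10 µM, DMSO as vehicle; timing: 18 h compound exposure, then 3 h cytokine stimulation; detection: TaqMan qPCR of haptoglobin, SAA1 and SAA4 mRNA; read-out basis: mean % inhibition of target mRNA; repeats: triplicate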

Sequence of Nuclear receptor subfamily 5 group A member 2 (Homo sapiens) (O00482 whole entry, looked up): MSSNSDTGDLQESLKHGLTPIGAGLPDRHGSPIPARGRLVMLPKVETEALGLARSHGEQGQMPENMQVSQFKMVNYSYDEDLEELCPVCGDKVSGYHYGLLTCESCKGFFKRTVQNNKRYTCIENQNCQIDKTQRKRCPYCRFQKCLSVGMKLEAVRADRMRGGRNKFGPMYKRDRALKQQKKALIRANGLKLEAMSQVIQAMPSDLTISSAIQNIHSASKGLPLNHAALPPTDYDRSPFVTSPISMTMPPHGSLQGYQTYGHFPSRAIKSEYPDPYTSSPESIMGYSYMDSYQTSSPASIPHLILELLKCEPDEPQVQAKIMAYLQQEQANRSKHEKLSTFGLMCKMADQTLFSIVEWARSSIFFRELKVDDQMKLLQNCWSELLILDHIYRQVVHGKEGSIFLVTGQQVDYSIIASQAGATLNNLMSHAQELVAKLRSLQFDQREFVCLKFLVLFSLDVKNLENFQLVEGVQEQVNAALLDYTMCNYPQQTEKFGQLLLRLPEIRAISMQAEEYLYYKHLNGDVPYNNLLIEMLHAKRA

| inhibition (Haptoglobin) | inhibition (SAA1) | inhibition (SAA4) | Structure (SMILES) |
| --- | --- | --- | --- |
| 88% | 91% | 55% | O=c1cc(N2CCN(c3cccc(Cl)c3)CC2)[nH]c(=O)n1C1CCCCC1 |
| 86% | 93% | 55% | O=c1cc(N2CCN(c3cccc(C(F)(F)F)c3)CC2)[nH]c(=O)n1C1CCCCC1 |
